Source: the EternaBench riboswitch data

System: MS2 coat protein
Experiment: apparent Kd, MS2 coat protein; higher = weaker binding; RNA-MaP array; FMN 200 µM where present
Summary of the method: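 The apparent Kd is the median of filtered binding-curve fits, one per cluster, to green signal normalised to red-channel RNA signal and control-cluster median Fmax. The clusters were on Illumina sequencing chips, and stalled E. coli RNA polymerase had transcribed the designs on them. Titration used SNAP-549-labelled MS2 coat protein from 0.7 or 1.5 nM, doubling to 3 µM, without and then with constant ligand, in 100 mM Tris-HCl pH 7.5, 80 mM KCl, 4 mM MgCl2, BSA, DTT, yeast tRNA and Tween-20.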

[1] = designed as: OFF switch for flavin mononucleotide, no ligand
[2] = ligand present: flavin mononucleotide, designed as: OFF switch for flavin mononucleotide
[3] = designed as: ON switch for flavin mononucleotide, no ligand
[4] = ligand present: flavin mononucleotide, designed as: ON switch for flavin mononucleotide

Sequence	apparent Kd [1]	apparent Kd [2]	apparent Kd [3]	apparent Kd [4]
UUGAUAAGGAGAGGAUAUUGACAUGAGGAUCACCCAUGUACAUGGGAGUAUUUACUGAAUUCUUACGAGAAGGCUUACAUAUUU	165 nM	115 nM		
AUAUCAUACCAAGGAUAUUUAGGACUUGUGUAGACAUGAGGAUCACCCAUGUGGCGUUAGUCACGGGAGAAGGUGGUAUGAUAU			83 nM	18.5 nM
GUGUGCUGAGGAUAUACAUAGGAAGAGAAGAGAAGAGAAGGACAUGAGGAUCACCCAUGUAGAAGGCAGAGUGU	28.2 nM	33.3 nM		
AAUUGUUUCUGAGGAUAUCAGUAGUAUGCUUUUUGAGAAGGCAGUACAUGAGGAUCACCCAUGUUGUGGUUUGAUAGAAUGAUA			193 nM	182 nM
CCAAGGAGAGGAUAUACACGGUUAUGGCCUCUUGAGUGGCGACAUGAGGAUCACCCAUGUAGAAGGCUCAGGGC	20.2 nM	57.4 nM		
AAUGGCUAGCGCUCUGGAACUGCACAGGAUAUGAAGAGCUACAUGAGGAUCACCCAUGUUUAAAAUCAGAAGGGUGAGUAUCAG			166 nM	16.2 nM
CUAUGAGCGAUAGGAUAUACUGAGAUUGAGUGGGUAGAAGGAUCGAUAGUGUAGAAGACAUGAGGAUCACCCAUGUUACGGGCC			188 nM	186 nM
AGGGUAUGAACAUGAGGAUCACCCAUGUACUAGGAAACGAAUGAGGAUAUCGAUAGCAAAGCUAUCGAGAAGGCAUGGGACCCU			322 nM	59.2 nM
GACUGACAUGAGGAUCACCCAUGUAUUCGAGCAUGAGGAUAUAUGACACGUCAUCGGCGGAUAGAAGGCAUGGUUG			124 nM	185 nM
UGGUACUAGGGAGGAUAUGGGAAGAUACAUGAGGAUCACCCAUGUUUAAGAAUGCCGAGAGGCAACUAGAAGGCCCUAGAACCU			406 nM	19.7 nM
GGGUACAUCGGAGGAUAUCAUGUAAAUACAUGAGGAUCACCCAUGUCGAUGGAGACAUCCGAGAUUGAGAAGGCCGAUGUACCG			29.3 nM	13.3 nM
CGCUCAAGAGAGAAGGAUAGAGUCAGAAGGCGUUACAUGAGGAUCACCCAUGUUUUGUAUAGUAACGAGGAUAUGAAAUGAGCG	19.7 nM	15 nM		
UGGUAACAUGAGGAUCACCCAUGUCAGGAUAUCAGUAAGAAGAGAUUAGAGUAGAAUAUGAGAAGGGACUAUAG	36.7 nM	30.4 nM		
CUGAGCAAUGUAGGAUAUCGACUGGAUAACAGUCGAGAAGGACAUGAGGAUCACCCAUGUCAAUGAGUGAAUAAUAAAGCUCAG	20.4 nM	118 nM		
UGGCGGAGCAGAGGAUAUUACAUGAGGAUCACCCAUGUAUGAACCAAUAGCUGGAAACAGCAAUGUAAGAAGGCUGCUCCGACA	12.1 nM	176 nM		
AUUUAAUUUAAUAAGAUCACAUGAGGAUCACCCAUGUAUAUAUAGGAUAUCAGCUCGUGUAGAGCUGAGAAGGAUAUAUACAUG	55 nM	55.2 nM		
GCACGAGACUAAGGAUAUGGUGUACCUACAUGAAACAUGAGGAUCACCCAUGUAGUAAGUAUGAUUCAGAAGGUAGAGACGUGC			30.4 nM	18.3 nM
GAUAGGACAGAGAAGGACAUAGCUAGAGAUACUAGCAUAUGAACCUUCACAUGAGGAUCACCCAUGUAGGAUAUCUGUCCUAUC	3.51 nM	3.96 nM		
AAAGGCCGAGGAUAUACAUGAGGAUCACCCAUGUGGACUCUGCAGAAUUGAUACCUUGGUAGAAGGUGGACCGG	23 nM	18.4 nM		
UUCCGGGUGCAGAAGGGAUAGGCCUAUUUUCGUGGUAUCCAAACCUUACAUGAGGAUCACCCAUGUCAGGAUAUGCCCACGGAA	4.93 nM	4.72 nM		
ACGUCCCUCCAGAAGGGCAACUCGACAUGAGGAUCACCCAUGUUUACUUGCAGGAUAUGGUGGUAGAUCUAGUUAGCUCGAAGG			176 nM	47.4 nM
AACAAUCACAUAGGAUAUAGAAUAUUAUAUUUUUACAUGAGGAUCACCCAUGUUUUAUUGGGAUUCUAGAAGGAUGAGUAAUAA			162 nM	90.8 nM
CGUCUAUGCCAGAAGGCAUGAAACAUGAGGAUCACCCAUGUCAAAGACAUGAGGAUAUGGCAUAGACGAAAAGUGCGAAAGCAC			4.32 nM	3.27 nM
UGGGUAAAUGUAGGAUAUUUAUAUUAAUAGUAUGGAGAAGGACAUGAGGAUCACCCAUGUACAGGGAAUUACCCAUUUCCUCUC	1010 nM	1100 nM		
UGUUGUAUUACAGGAUAUCUAUUGUUAUUAUUUAGAGAAGGGUAUUCACAUGAGGAUCACCCAUGUAUAUACGAGGAAGUUGUG			45.3 nM	45.5 nM
UGUUUUCAUGUAGGAUAUGCUUGUCGUAGAUACGCAGAAGGACAUGAGGAUCACCCAUGUUAAUGCUACAGAUUUUAGUUUCUU	19.5 nM	102 nM		
CAGGUUAGAGGAUAUACGUAGGUACAGAUCUGUGUGUUUCUACAUGAGGAUCACCCAUGUAGAAGGCUAUCCUG	25.6 nM	20 nM		
UAUAUAUAGGCAGGAUAUACAUGAAUAUAUAUAAUGUAGUAUGAUGUAACAUGAGGAUCACCCAUGUAGAAGGGCCAAUAUAUA	36.8 nM	95.2 nM		

Sequence	apparent Kd [1]	apparent Kd [2]	apparent Kd [3]	apparent Kd [4]
CUUUUGUGAGGAUAUCAGUAGUAAAAAAAUAAAAUUUCUACUGAGAAGGCACAUGAGGAUCACCCAUGUUCCUC	34 nM	184 nM		
AUUAUGUUAGGAUAUGCUUAUGGUGGAUAGUCGGAUAUGAUGCAGAAGGGACAUGAGGAUCACCCAUGUACUGA	22.4 nM	22.1 nM		
AGAUGGUCAGGAUAUGCGUGAAGAAUAAAACAAAUAACAACGCAGAAGGGACAUGAGGAUCACCCAUGUCAUCA	21.9 nM	17.3 nM		
GCACGGCAUGUAGGAUAUCGAGCGCCGGGCGCUCGAGAAGGACAUGAGGAUCACCCAUGUAUUCUCAGUGAGAGAGUGCUGUGC	36.1 nM	55.9 nM		
GUGCCUUGGUAGAAGGCCCAAUGCAAAGCAUAGGGAGGAUAUACAUAUAAUAAAUAAACAUGAGGAUCACCCAUGUGGCACAAA			10.8 nM	10.4 nM
AUCAGCUCGUCAGGAUAUCCGUCACUGCGUCAGCAGUGUGGUAAGAUCACAUGAGGAUCACCCAUGUAGAAGGGACGAGCUGAU	6.08 nM	6.5 nM		
UCGCUGCGAGGAUAUACGUUUGCGCGUUUUCGUUUGCGCGUACAUGAGGAUCACCCAUGUAGAAGGCGCGCGGC	14.3 nM	14.8 nM		
AAUUGGAUCCAGAAGGCAUGGACGACCCGUCACAUUAACAUGAGGAUCACCCAUGUCAAAAUACAUGAGGAUAUGGAUCCUAAA			905 nM	37.9 nM
CAAAAGCUAGGAUAUACGUCAAAGGGCCCGAUCGCUCUCGGACAUGAGGAUCACCCAUGUAGAAGGAGCGCACU	14.4 nM	16.8 nM		
UAUGCACAUGAGGAUCACCCAUGUGAGGAUAUAGGUCGUGUGCGUUCACGCAUCGUACUUAGAAGGCACUGCGG	46.9 nM	92.5 nM		
GACUCGCGCACAGGAUAUCCACGUAGCGGACGUGGAGAAGGGUGACAUGAGGAUCACCCAUGUACGUGAGUCUAGAUCACUUCC			40.2 nM	22.8 nM
UAAGCGUAUGUUAGGAUAUGCUGGUCCUUGGAUCAGCAGAAGGAACAUGAGGAUCACCCAUGUAGAAUCGUUUA	18.3 nM	40.2 nM		
AAGCAUUGGCUUCUCAUCUACAUGAGGAUCACCCAUGUCGGGAGAAGGAGGCGUUGACGAAUAGCCUAGGAUAUCCUAACGUGC	6.84 nM	6.99 nM		
UUCCUCACUUCUUUGACUCACAUGAGGAUCACCCAUGUAAUAUAGGAUAUGCAUUUUAUUUCUUUGCAGAAGGAUAUUAGUUUU	44.8 nM	141 nM		
GUUUCGGGAGGAUAUGCGUGGAUUGUUCUCGUAUGUUGUUUACAUGAGGAUCACCCAUGUAGAAGGUCUGGAGC	170 nM	136 nM		
CGCAUGCGUAGAAUUAGUUGCUGACAGGAUAUGACAUGAGGAUCACCCAUGUGAUUUAAGAAGAGUCAGAAGGGUCACGAUGCG	10.7 nM	15.1 nM		
AUACAUGAGGAUCACCCAUGUUACUGGGUCUAUAUAGAACGUAGAAGGAUGUAUUUACACAUAACAUAGGAUAUACUUUAUAGU	55.2 nM	41.9 nM		
UUGCCUCAGAACAUGAGGAUCACCCAUGUGCUGCGGGCAACGUAGGAUAUGAUGGUGUGACACCGUCAGAAGGAUGAUGGUACC			5.97 nM	6.05 nM
GUGACGAUGUAAGGAUAUGCUGAGGAUAACUCAGCAGAAGGUACAUGAGGAUCACCCAUGUAACGUCACAAUAAUAAUAAUAAU	12.3 nM	22.9 nM		
GGACGCGUAGGAUAUGCAAUCGAAGUCGAGUUUUCUGGUGGACAUGAGGAUCACCCAUGUAGAAGGAUGUAGCA	44.2 nM	33.4 nM		
UUAUUGUGAGGAUAUCAGGUGUGCUAGCGUACUGGUACAUCUGAGAAGGCACAUGAGGAUCACCCAUGUUUCUU	23.4 nM	66.9 nM		
GGUGUCGCAUGAGGAUAUGGUCAGCUUUGCUGACCAGAAGGCAUGUCAAUAGACAUGAGGAUCACCCAUGUAGUUAAGACACCA			739 nM	48.2 nM
GAGUGACAUGAGGAUCACCCAUGUGAGGAUAUCGGACGGACCUUGUUAGCUUCCGCCGCGAGAAGGCACAUCGG	208 nM	34.5 nM		
AAAAGACAUGAGGAUCACCCAUGUAAAGACGUGGGAGGAUAUGUAUGGAAACCAGACUGUACAGAAGGCCUUUGUC			161 nM	52.4 nM
GACAUGAGGAUCACCCAUGUCCAACCAGAAGGCCAGAAAUCGAACCCGUGUAUCGGGUCCGAGAUGGAGGAUAUGGGCGCCGAA			72.4 nM	32.4 nM
UAUGUUGUUGUGAGGAUAUACUUAGUUUGACCGUAGUAGAAGGCACAUGAGGAUCACCCAUGUAGAUUUUUGGU	9.54 nM	15.8 nM		
CUUGUGUUAGGAUAUGCGCCCUGAAGUGGAAGGGCCAGAGAGCAGAAGGGACAUGAGGAUCACCCAUGUGUGAC	79.7 nM	125 nM		
